Most compounds without a hit are left out; they make up all but 2.6% or so of the library.
SENP8 block-1 – blocks human SENP8 cleavage of Nedd8 substrate. 0.64% of 360,000 active. recombinant SENP8, Nedd8 substrate fluorescence. inhibition, % at 20 µM. AID 602440. Q96LD8; in the data active = inhibition mostly above about 40%, no sharp cut-off; inactive = mostly below about 27%
UCH37 DUB inh – inhibitors of human deubiquitinating enzyme UCH37 | inhibition, % (no concentration beside the values) | AID 588478 | purified proteasome/UCH37, Ub-AMC cleavage fluorescence | 0.33% of 330,000 active;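 active = mean inhibition over replicate wells above about 20%, limit read from the data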
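Material: Human UCH37 enzyme supplied as purified proteasome complex | Schedule: 30 min compound-proteasome preincubation then 25 min substrate reaction, room temperature | Detection: AMC fluorescence from Ub-AMC cleavage, excitation 355 nm, emission 460 nm | Benchmarks: Wells without proteasome as full block, compound-free enzyme plus substrate as uninhibited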
SENP1 inh – inhibitors of human SENP1 SUMO protease catalytic domain. Q9P0U3. recombinant SENP1 catalytic domain, CyPet-SUMO1-YPet FRET cleavage. inhibition, % at 10 µM. 0.21% of 360,000 active. AID 624204;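 active = inhibition at least 30% at 10 µM, raw YFP signal under a set limit, fluorescence ratio 0.5 to 1.5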
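Test system: human SENP1 catalytic domain; medium: Tris pH 8 buffer plus EDTA, NaCl, BME, BSA, NP40, catalase; incubation: 50 min reaction at room temperature; technique: FRET, CFP and YFP emission; controls: no-enzyme low control and enzyme-plus-DMSO high control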
SENP8 block-2 – inhibitors of human SENP8 protease. inhibition, % at 10 µM. Q96LD8. purified SENP8, Z-RLRGG-aminoluciferin cleavage, luminescence. 1.2% of 330,000 active; in the data active = inhibition above about 50%
SENP6 inh – blocks the human protease SENP6. Recombinant SENP6 catalytic domain, aminoluciferin luminescence. AID 2599. Q9GZR1. 1.8% of 330,000 active. inhibition, % at 10 µM;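 active = inhibition above about 50% at the single tested dose, limit read from the data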
Target sequence (Q9GZR1 628-1112 limits assumed): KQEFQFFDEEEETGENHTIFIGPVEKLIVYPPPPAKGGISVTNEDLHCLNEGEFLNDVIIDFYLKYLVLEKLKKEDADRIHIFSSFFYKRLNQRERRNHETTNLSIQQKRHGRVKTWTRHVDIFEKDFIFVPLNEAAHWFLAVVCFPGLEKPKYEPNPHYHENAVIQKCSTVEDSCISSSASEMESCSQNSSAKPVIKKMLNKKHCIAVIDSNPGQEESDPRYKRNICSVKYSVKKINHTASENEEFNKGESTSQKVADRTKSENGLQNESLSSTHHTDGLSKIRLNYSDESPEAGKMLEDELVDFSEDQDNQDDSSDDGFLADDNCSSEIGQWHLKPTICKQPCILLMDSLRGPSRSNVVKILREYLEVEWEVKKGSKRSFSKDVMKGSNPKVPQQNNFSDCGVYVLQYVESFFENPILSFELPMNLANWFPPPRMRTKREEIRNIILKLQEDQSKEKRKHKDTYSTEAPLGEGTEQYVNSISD
SENP7 block – SENP7 protease inhibition; AID 434973; 1.5% of 330,000 active; inhibition, % at 5 µM; recombinant SENP7, Z-RLRGG-aminoluciferin luminescence, 40 min;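 active = inhibition above about 50% at the single test dose, limit read from the data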
SENP8 confirm – human SENP8 inhibition, confirmed; AID 488912; shares compounds with SENP7 block; inhibition, % at 12.5 µM; 40% of 6,200 active; Recombinant SENP8, Z-RLRGG-aminoluciferin luminescence, 60 min;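 active = mean inhibition across replicates above about 50%, limit read from the data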
SENP6 confirm – confirmation of human SENP6 protease inhibitors | recombinant SENP6, Z-RLRGG-aminoluciferin luminescence | 58% of 6,200 active | shares compounds with SENP7 block | AID 488915 | inhibition, % at 12.5 µM
SENP7 conf – confirmation of human SENP7 protease inhibitors. shares compounds with SENP7 block. recombinant SENP7, Z-RLRGG-aminoluciferin luminescence, 40 min. inhibition, % at 12.5 µM. 69% of 6,200 active. AID 488917
Casp3 SENP sel – caspase-3 inhibition (SENP selectivity assay) | shares compounds with SENP7 block | purified caspase-3, Z-DEVD-aminoluciferin luminescence, 60 min | inhibition, % at 12.5 µM | 60% of 6,200 active | AID 488918;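 active = mean inhibition above about 50%, limit read from the data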
Luc interf – luminescence interference (SENP counter-screen); shares compounds with SENP7 block; Pre-incubated SENP8/Z-RLRGG-aminoluciferin, luciferase luminescence interference; inhibition, % at 12.5 µM; 39% of 6,200 active;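 active = mean inhibition above about 50% when retested at one dose, limit read from the data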
Large screens that a line does not name were inactive (follow-up assays come after a bar, where shown).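 Rule for the calls, unless noted: active = mean inhibition above about 50% in the one-dose retest (limit read from the data); inactive = the rest.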

CCOC(=O)c1c(C)[nH]c(N=Nc2cccc(OC)c2)c1C	SENP7 block 58 | SENP8 confirm 58 | SENP6 confirm 62 | SENP7 conf 88 | Casp3 SENP sel inactive | Luc interf inactive
CN1C(=O)CSc2ccc(NC(=O)N3CCc4ccccc43)cc21	SENP6 inh 59 | SENP8 confirm 57 | SENP6 confirm 54 | SENP7 conf 85 | Casp3 SENP sel 62 | Luc interf 53
COc1ccc(C=NNc2nc3ccccc3o2)cc1OC	none (no result: SENP8 block-1, SENP1 inh, SENP8 block-2, SENP6 inh, SENP7 block)
CC(=NNC(=O)COc1ccc(C)cc1C(C)C)c1ccc(-n2ccnc2)cc1	none (no result: SENP8 block-1, SENP1 inh, SENP8 block-2, SENP6 inh, SENP7 block)
CCCCNC(=S)Nc1ccc2nc(N3CCN(CC)CC3)cc(C)c2c1	none
CCNC(=O)COC(=O)c1ccc(-c2nc3ccccc3s2)s1	SENP8 block-2 96, SENP6 inh 96, SENP7 block 99 | SENP8 confirm 87 | SENP6 confirm 96 | SENP7 conf 101 | Casp3 SENP sel 93 | Luc interf inactive
CC(=NNC(=O)c1csc2ccccc12)c1ccc(O)cc1	none (no result: SENP8 block-1, SENP1 inh, SENP8 block-2, SENP6 inh, SENP7 block)
O=C(C1CCC1)N1CCc2cc(S(=O)(=O)NC3CCCc4ccccc43)ccc21 (stereo not drawn)	SENP7 block 97 | SENP8 confirm inactive | SENP6 confirm inactive | SENP7 conf inactive | Casp3 SENP sel inactive | Luc interf inactive
OC(COC(c1ccccc1)c1ccccc1)CN1CCN(c2cccc(Cl)c2)CC1 (stereo not drawn)	SENP6 inh 101 (no result: UCH37 DUB inh) | SENP8 confirm inactive | SENP6 confirm inactive | SENP7 conf inactive | Casp3 SENP sel inactive | Luc interf inactive
Cc1cc2sc(NC(=O)c3ccco3)nc2cc1Cl	SENP7 block 71 | SENP8 confirm inactive | SENP6 confirm inactive | SENP7 conf inactive | Casp3 SENP sel inactive | Luc interf inactive
COc1ccc(-c2ccc(NC(=O)c3ccco3)cc2)nn1	SENP8 block-2 90, SENP6 inh 91, SENP7 block 94 | SENP8 confirm 90 | SENP6 confirm 90 | SENP7 conf 99 | Casp3 SENP sel 96 | Luc interf 68
CCOc1ccccc1C=NNc1ccc(Cl)nn1	none (no result: SENP8 block-1, SENP1 inh, SENP8 block-2, SENP6 inh, SENP7 block)
Cc1cc(C(=O)Nc2ccc(N3CCCC3)c(Cl)c2)ccc1[N+](=O)[O-]	SENP6 inh 59.8, SENP7 block 51.6 | SENP8 confirm inactive | SENP6 confirm inactive | SENP7 conf 64.6 | Casp3 SENP sel inactive | Luc interf inactive
O=C(NN=Cc1ccc(O)cc1)Nc1cccc2nsnc12	none (no result: SENP8 block-1, SENP1 inh, SENP8 block-2, SENP6 inh, SENP7 block)
CCOc1ccc(C=Nn2nnnc2N)cc1OCC	none (no result: SENP8 block-1, SENP1 inh, SENP8 block-2, SENP6 inh, SENP7 block)
COC(=O)c1ccc(C=NNC(=O)C(=O)N2CCCCCC2)cc1	none (no result: SENP8 block-1, SENP1 inh, SENP8 block-2, SENP6 inh, SENP7 block)
Cc1cc(NC(=O)c2ccco2)sc1C	SENP8 block-2 68, SENP6 inh 83, SENP7 block 76 | SENP8 confirm inactive | SENP6 confirm 60 | SENP7 conf 86 | Casp3 SENP sel 81 | Luc interf 67
COc1cccc(-c2noc(-c3cccs3)n2)c1	SENP8 block-2 88, SENP6 inh 92, SENP7 block 94 | SENP8 confirm inactive | SENP6 confirm 95 | SENP7 conf 102 | Casp3 SENP sel 88 | Luc interf 85
COc1cc(-c2ccc(Nc3ccccc3C(=O)O)c(OC)c2)ccc1Nc1ccccc1C(=O)O	UCH37 DUB inh 25, SENP8 block-2 60, SENP6 inh 74 | SENP8 confirm inactive | SENP6 confirm 55 | SENP7 conf inactive | Casp3 SENP sel inactive | Luc interf 69
CCc1ccc(C(C)=NNC(=O)c2c[nH]c3ccccc23)s1	none (no result: SENP8 block-1, SENP1 inh, SENP8 block-2, SENP6 inh, SENP7 block)
